Laboratory results taken from ChEMBL document CHEMBL1127320, “Dual-action cephalosporins incorporating a 3'-tertiary-amine-linked quinolone” (J Med Chem, 1994).
Converted amounts (≈) assume the structure as drawn.

Key:
[1] = system: Streptococcus pneumoniae; assay: Tested for its efficacy against systemic murine infection caused by Streptococcus pneumoniae 6301.; assay type: functional
Summary of the method: (§1)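 CD1 Swiss albino mice (18-20 g) were infected intraperitoneally with 0.5 mL of diluted culture. Within 5 min they received 1.0 mL test solution subcutaneously at the dorsal neck, in dilutions spanning 250–0.05 mg/kg. P. aeruginosa groups received a second dose at 3 h. Groups were six mice. ED50 was calculated by Reed–Muench interpolation of cumulative survival.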

[2] = system: Streptococcus pneumoniae; assay: In vitro minimum inhibitory concentration was measured against Streptococcus pneumoniae 6301 strain; assay type: functional
Summary of the method: (§2)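 Streptococci were tested on brain heart infusion agar plus 20 units/mL catalase, Proteus on Mueller-Hinton with 3% agar, and others on Mueller-Hinton agar. Inocula were 100-fold-diluted overnight cultures, about 3 × 10^4 CFU/spot, read after overnight incubation at 36 °C.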

[3] = system: Enterococcus faecalis; assay: In vitro minimum inhibitory concentration was measured against Enterococcus faecalis ATCC 29212 strain.; assay type: functional; summary of the method: as §2
[4] = system: Pseudomonas aeruginosa; assay: Tested for its efficacy against systemic murine infection caused by Pseudomonas aeruginosa 8780.; assay type: functional; summary of the method: as §1
[5] = system: Serratia marcescens; assay: In vitro minimum inhibitory concentration was measured against Serratia marcescens 1071(beta lactamase producer) strain.; assay type: functional; summary of the method: as §2
[6] = system: Klebsiella pneumoniae; assay: Tested for its efficacy against systemic murine infection caused by Klebsiella pneumoniae A; assay type: functional; summary of the method: as §1
[7] = system: Klebsiella pneumoniae; assay: In vitro minimum inhibitory concentration was measured against Klebsiella pneumoniae A strain.; assay type: functional; summary of the method: as §2
[8] = system: Streptococcus pyogenes; assay: In vitro minimum inhibitory concentration was measured against Streptococcus pyogenes 4 strain.; assay type: functional; summary of the method: as §2
[9] = system: Staphylococcus aureus; assay: In vitro minimum inhibitory concentration was measured against Staphylococcus aureus 67-0 (Methicillin resistant) strain.; assay type: functional
[10] = system: Citrobacter freundii; assay: In vitro minimum inhibitory concentration was measured against Citrobacter freundii BS-16 (beta lactamase producer) strain.; assay type: functional
Summary of the method: as §2, with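 “MICs were determined by agar dilution with 2-fold dilutions giving final 128–0.0156 µg/mL, extended to 0.000977 µg/mL where needed. Streptococci” for “Streptococci”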

[11] = system: Micrococcus luteus; assay: In vitro minimum inhibitory concentration was measured against Micrococcus luteus ATCC 9341 strain.; assay type: functional; summary of the method: as §2
[12] = system: Proteus mirabilis; assay: In vitro minimum inhibitory concentration was measured against Proteus mirabilis 90 strain.; assay type: functional; summary of the method: as §2
[13] = system: Staphylococcus aureus; assay: In vitro minimum inhibitory concentration was measured against Staphylococcus aureus 753 (Methicillin resistant) strain.; assay type: functional
[14] = system: Serratia marcescens; assay: Tested for its efficacy against systemic murine infection caused by Serratia marcescens SM.; assay type: functional; summary of the method: as §1
[15] = system: Staphylococcus aureus; assay: Tested for its efficacy against systemic murine infection caused by Staphylococcus aureus smith.; assay type: functional; summary of the method: as §1
[16] = system: Enterobacter cloacae; assay: In vitro minimum inhibitory concentration was measured against Enterobacter cloacae p99 (beta lactamase producer) strain.; assay type: functional
[17] = system: Escherichia coli; assay: In vitro minimum inhibitory concentration was measured against Escherichia coli TEM-1 (Beta lactamase producer) strain.; assay type: functional; summary of the method: as §2
[18] = system: Escherichia coli; assay: Minimum inhibitory concentration for DC2, a permeability mutant
Summary of the method: as §2, with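 “MICs were determined by agar dilution with 2-fold dilutions giving final 128–0.0156 µg/mL, extended to 0.000977 µg/mL where needed. Streptococci” for “Streptococci”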

[19] = system: Proteus vulgaris; assay: In vitro minimum inhibitory concentration was measured against Proteus vulgaris 1028BC (beta lactamase producer) strain.; assay type: functional; summary of the method: as §2
[20] = molecular target: T1, Penicillin-binding protein 1A (Escherichia coli K-12) (UniProt P02918); assay: Affinity for penicillin binding protein 1a of Escherichia coli UB1005 (DC0) was evaluated.; set-up: unit not given here
T1 sequence (whole entry): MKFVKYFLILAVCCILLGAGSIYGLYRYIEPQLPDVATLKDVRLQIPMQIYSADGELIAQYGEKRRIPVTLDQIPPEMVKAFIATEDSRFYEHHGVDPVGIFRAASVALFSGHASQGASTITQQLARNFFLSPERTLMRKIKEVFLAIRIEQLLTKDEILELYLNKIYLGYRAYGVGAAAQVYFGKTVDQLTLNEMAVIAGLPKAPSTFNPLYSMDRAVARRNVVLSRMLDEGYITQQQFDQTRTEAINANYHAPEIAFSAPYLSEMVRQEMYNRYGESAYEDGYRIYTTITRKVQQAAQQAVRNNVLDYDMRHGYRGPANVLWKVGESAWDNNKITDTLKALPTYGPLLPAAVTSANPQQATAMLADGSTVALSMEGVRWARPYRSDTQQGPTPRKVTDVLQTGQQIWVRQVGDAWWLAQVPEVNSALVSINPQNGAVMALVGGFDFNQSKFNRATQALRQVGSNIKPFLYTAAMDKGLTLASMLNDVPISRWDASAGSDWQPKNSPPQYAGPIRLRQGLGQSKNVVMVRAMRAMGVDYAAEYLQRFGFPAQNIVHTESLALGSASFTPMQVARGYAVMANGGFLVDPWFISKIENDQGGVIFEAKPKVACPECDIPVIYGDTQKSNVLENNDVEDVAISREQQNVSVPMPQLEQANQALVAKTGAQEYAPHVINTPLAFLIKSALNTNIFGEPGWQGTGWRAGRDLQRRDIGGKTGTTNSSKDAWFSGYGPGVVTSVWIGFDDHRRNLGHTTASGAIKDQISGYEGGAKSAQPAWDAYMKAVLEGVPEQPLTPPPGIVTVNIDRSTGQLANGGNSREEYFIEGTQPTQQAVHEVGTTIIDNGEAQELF
Summary of the method: (§3)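 Solubilised membranes from sonicated E. coli UB1005 served as the binding-protein source. Binding was read as inhibition of [14C]penicillin G binding.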

[21] = system: Penicillin-binding protein 3 (Escherichia coli); assay: Affinity for penicillin binding protein 3 of Escherichia coli UB1005 (DC0) was evaluated.; (</=)
[22] = system: Escherichia coli; assay: In vitro minimum inhibitory concentration was measured against Escherichia coli 257 strain.; assay type: functional; summary of the method: as §2
[23] = molecular target: T2, Penicillin-binding protein 1B (Escherichia coli K-12) (UniProt P02919); assay: Affinity for penicillin binding protein 1b of Escherichia coli UB1005 (DC0) was evaluated.; set-up: unit not given here; summary of the method: as §3
T2 sequence (whole entry): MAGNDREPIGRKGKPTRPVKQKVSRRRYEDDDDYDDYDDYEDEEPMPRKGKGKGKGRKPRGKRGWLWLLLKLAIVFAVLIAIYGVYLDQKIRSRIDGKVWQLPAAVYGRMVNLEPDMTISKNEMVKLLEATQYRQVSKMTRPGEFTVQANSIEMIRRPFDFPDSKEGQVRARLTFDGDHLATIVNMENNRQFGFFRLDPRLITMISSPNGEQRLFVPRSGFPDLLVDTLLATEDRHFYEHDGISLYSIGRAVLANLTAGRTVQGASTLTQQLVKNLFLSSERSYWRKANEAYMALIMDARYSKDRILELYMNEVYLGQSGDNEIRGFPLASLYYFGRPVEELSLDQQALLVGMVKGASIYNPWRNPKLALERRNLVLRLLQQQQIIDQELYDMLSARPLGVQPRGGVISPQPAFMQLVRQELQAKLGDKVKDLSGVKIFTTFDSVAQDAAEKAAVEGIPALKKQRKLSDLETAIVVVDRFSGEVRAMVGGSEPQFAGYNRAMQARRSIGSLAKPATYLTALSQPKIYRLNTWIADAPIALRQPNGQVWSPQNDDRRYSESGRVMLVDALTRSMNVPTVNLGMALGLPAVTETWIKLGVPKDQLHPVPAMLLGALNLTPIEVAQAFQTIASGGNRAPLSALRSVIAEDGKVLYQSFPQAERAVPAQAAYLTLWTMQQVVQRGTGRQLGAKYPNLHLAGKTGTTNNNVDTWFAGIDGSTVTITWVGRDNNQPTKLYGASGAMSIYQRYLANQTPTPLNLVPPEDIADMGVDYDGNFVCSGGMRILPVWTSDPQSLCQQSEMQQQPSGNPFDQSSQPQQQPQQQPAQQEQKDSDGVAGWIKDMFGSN

[24] = system: Escherichia coli; assay: Minimum inhibitory concentration against E. coli UB1005 (DC0)
[25] = molecular target: T3, Peptidoglycan D,D-transpeptidase MrdA (Escherichia coli K-12) (UniProt P0AD65); assay: Affinity for penicillin binding protein 2 of Escherichia coli UB1005 (DC0) was evaluated.; set-up: unit not given here; summary of the method: as §3
T3 sequence (whole entry): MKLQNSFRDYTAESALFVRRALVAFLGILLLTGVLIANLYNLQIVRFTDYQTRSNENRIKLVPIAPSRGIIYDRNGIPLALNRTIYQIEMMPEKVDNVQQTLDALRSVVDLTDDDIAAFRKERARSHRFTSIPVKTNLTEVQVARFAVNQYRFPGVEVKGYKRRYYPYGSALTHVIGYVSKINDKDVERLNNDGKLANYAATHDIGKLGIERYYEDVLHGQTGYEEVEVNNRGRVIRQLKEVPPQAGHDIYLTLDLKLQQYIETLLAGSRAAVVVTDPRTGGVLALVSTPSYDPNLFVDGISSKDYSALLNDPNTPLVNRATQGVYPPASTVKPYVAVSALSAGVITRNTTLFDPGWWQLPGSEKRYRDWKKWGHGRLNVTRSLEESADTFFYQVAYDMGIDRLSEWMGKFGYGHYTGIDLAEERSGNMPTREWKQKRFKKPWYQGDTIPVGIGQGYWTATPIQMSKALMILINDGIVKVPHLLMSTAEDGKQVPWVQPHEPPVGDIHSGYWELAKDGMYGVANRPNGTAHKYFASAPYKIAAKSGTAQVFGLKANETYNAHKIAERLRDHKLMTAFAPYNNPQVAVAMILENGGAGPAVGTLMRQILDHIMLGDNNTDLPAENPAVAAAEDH

[26] = Half life was measured as degradation by HPLC analysis.; assay type: ADME
[27] = system: Enterobacter cloacae; assay: In vitro minimum inhibitory concentration was measured against Enterobacter cloacae 5699 strain.; assay type: functional
[28] = system: Staphylococcus aureus; assay: In vitro minimum inhibitory concentration was measured against Staphylococcus aureus smith strain.; assay type: functional
[29] = system: Escherichia coli; assay: In vitro minimum inhibitory concentration was measured against Escherichia coli 257 strain; (</=); assay type: functional
Summary of the method: as §2, with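 “MICs were determined by agar dilution with 2-fold dilutions giving final 128–0.0156 µg/mL, extended to 0.000977 µg/mL where needed. Streptococci” for “Streptococci”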

[30] = system: Pseudomonas aeruginosa; assay: In vitro minimum inhibitory concentration was measured against Pseudomonas aeruginosa 8780 strain.; assay type: functional; summary of the method: as §2
[31] = system: Escherichia coli; assay: In vitro minimum inhibitory concentration was measured against Escherichia coli ATCC 25922 strain.; (</=); assay type: functional
Summary of the method: as §2, with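 “MICs were determined by agar dilution with 2-fold dilutions giving final 128–0.0156 µg/mL, extended to 0.000977 µg/mL where needed. Streptococci” for “Streptococci”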

[32] = system: Pseudomonas aeruginosa; assay: In vitro minimum inhibitory concentration was measured against Pseudomonas aeruginosa 18S/H strain.; assay type: functional; summary of the method: as §2
[33] = system: Penicillin-binding protein 3 (Escherichia coli); assay: Affinity for penicillin binding protein 3 of Escherichia coli UB1005 (DC0) was evaluated.; set-up: unit not given here

SMILES	MIC [2]	MIC [3]	MIC [5]	MIC [7]	MIC [8]	MIC [9]	MIC [10]	MIC [11]	MIC [12]	MIC [13]	MIC [16]	MIC [17]	MIC [18]	MIC [19]	Binding affinity [20]	Binding affinity [23]	Binding affinity [25]	also measured
O=C(O)c1cn(C2CC2)c2cc(N3CCNCC3)c(F)cc2c1=O [CIPROFLOXACIN]	1 µg/mL (≈ 3.02 µM)	1 µg/mL (≈ 3.02 µM)	0.063 µg/mL (≈ 0.19 µM)	0.25 µg/mL (≈ 0.754 µM)	0.5 µg/mL (≈ 1.51 µM)	0.5 µg/mL (≈ 1.51 µM)	0.031 µg/mL (≈ 0.0936 µM)	2 µg/mL (≈ 6.04 µM)	0.063 µg/mL (≈ 0.19 µM)	0.25 µg/mL (≈ 0.754 µM)								ED50 [1]: > 100 mg/kg; ED50 [4]: 4 mg/kg; ED50 [6]: 1 mg/kg; ED50 [14]: < 0.5 mg/kg; ED50 [15]: 3 mg/kg
O=C(O)C1=C(CN2CCN(c3cc4c(cc3F)c(=O)c(C(=O)O)cn4C3CC3)CC2)CS[C@@H]2[C@H](NC(=O)[C@H](O)c3ccccc3)C(=O)N12	0.063 µg/mL (≈ 0.093 µM)				0.031 µg/mL (≈ 0.0457 µM)		0.125 µg/mL (≈ 0.184 µM)	0.031 µg/mL (≈ 0.0457 µM)			0.031 µg/mL (≈ 0.0457 µM)	0.125 µg/mL (≈ 0.184 µM)	2 µg/mL (≈ 2.95 µM)	0.063 µg/mL (≈ 0.093 µM)	100	> 100	> 100	Binding affinity [21]: < 0.1; MIC [22]: 0.125 µg/mL (≈ 0.184 µM); MIC [24]: 4 µg/mL (≈ 5.9 µM)
CCN1CCN(C(=O)N[C@@H](C(=O)N[C@@H]2C(=O)N3C(C(=O)O)=C(CN4CCN(c5cc6c(cc5F)c(=O)c(C(=O)O)cn6C5CC5)CC4)CS[C@H]23)c2ccc(O)cc2)C(=O)C1=O	0.125 µg/mL (≈ 0.145 µM)	16 µg/mL (≈ 18.6 µM)	0.25 µg/mL (≈ 0.29 µM)	0.5 µg/mL (≈ 0.581 µM)	0.125 µg/mL (≈ 0.145 µM)	16 µg/mL (≈ 18.6 µM)	0.063 µg/mL (≈ 0.0732 µM)	0.5 µg/mL (≈ 0.581 µM)	1 µg/mL (≈ 1.16 µM)	2 µg/mL (≈ 2.32 µM)	≤ 0.016 µg/mL	0.031 µg/mL (≈ 0.036 µM)	0.25 µg/mL (≈ 0.29 µM)	0.063 µg/mL (≈ 0.0732 µM)	> 100	> 100	> 100	half-life [26]: 60 h; MIC [27]: 0.125 µg/mL (≈ 0.145 µM); MIC [28]: 2 µg/mL (≈ 2.32 µM); MIC [29]: < 0.016 µg/mL; MIC [30]: 8 µg/mL (≈ 9.29 µM); MIC [31]: < 0.016 µg/mL; MIC [32]: 2 µg/mL (≈ 2.32 µM); Binding affinity [33]: 2
